Measurements: ChEMBL document CHEMBL1629638, “Pyrosequencing using the single-nucleotide polymorphism protocol for rapid determination of TEM- and SHV-type extended-spectrum beta-lactamases in clinical isolates and identification of the novel beta-lactamase genes blaSHV-48, blaSHV-105, and blaTEM-155” (2009)
Converted amounts (≈) assume the structure as drawn.

Columns and labels:
Type in all cases: functional
Escherichia coli [1] = test: Antimicrobial activity against Escherichia coli DH5[alpha] isolate GC 8128 expressing bla SHV-105 gene by microdilution method
Summary of the method: (§1)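 Recombinant strains carrying the cloned β-lactamase gene (shotgun cloned into pCLL2300, confirmed by standard sequencing) tested by broth microdilution. Serial antibiotic dilutions were inoculated to 10^5 CFU/ml and incubated 18 to 22 h at 35°C in ambient air. MIC was the lowest concentration completely inhibiting growth by unaided eye.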

Escherichia coli [2] = test: Antimicrobial activity against Escherichia coli DH5[alpha] isolate GC 8133 expressing bla […] gene by microdilution method; summary of the method: as §1
Escherichia coli [3] = test: Antimicrobial activity against Escherichia coli ATCC 25922 by microdilution method
Summary of the method: (§2)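 Broth microdilution MIC. Plates with serial dilutions of each β-lactam inoculated to 10^5 CFU/ml, incubated 18 to 22 h at 35°C in ambient air. MIC = lowest concentration completely inhibiting growth by unaided eye. Strains carrying the novel β-lactamases are recombinants, with the genes shotgun cloned into pCLL2300.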

Escherichia coli [4] = test: Antimicrobial activity against Escherichia coli DH5[alpha] by microdilution method; summary of the method: as §2
Escherichia coli [5] = test: Antimicrobial activity against Escherichia coli DH5[alpha] isolate GC 7668 expressing bla SHV-48 gene by microdilution method; summary of the method: as §2
Escherichia coli [6] = test: Antimicrobial activity against Escherichia coli DH5[alpha] isolate GC 8130 expressing bla SHV-1 gene by microdilution method; summary of the method: as §2
Escherichia coli [7] = test: Antimicrobial activity against Escherichia coli DH5[alpha] isolate GC 7668 expressing bla SHV-48 gene by Etest method in presence of clavulanic acid
Escherichia coli [8] = test: Antimicrobial activity against Escherichia coli DH5[alpha] isolate GC 8133 expressing bla […] gene by Etest method
Escherichia coli [9] = test: Antimicrobial activity against Escherichia coli ATCC 25922 by Etest method in presence of clavulanic acid
Escherichia coli [10] = test: Antimicrobial activity against Escherichia coli DH5[alpha] isolate GC 8130 expressing bla SHV-1 gene by Etest method in presence of clavulanic acid
Escherichia coli [11] = test: Antimicrobial activity against Escherichia coli ATCC 25922 by Etest method
Escherichia coli [12] = test: Antimicrobial activity against Escherichia coli DH5[alpha] isolate GC 8128 expressing bla SHV-105 gene by Etest method in presence of clavulanic acid
Summary of the method: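 The blaSHV-105 gene was shotgun-cloned into vector pCLL2300, and the insert was confirmed by standard sequencing. The recombinant E. coli strain carrying it was tested against a β-lactam panel in Etest format.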

Escherichia coli [13] = test: Antimicrobial activity against Escherichia coli DH5[alpha] by Etest method in presence of clavulanic acid
Escherichia coli [14] = test: Antimicrobial activity against Escherichia coli DH5[alpha] isolate GC 8130 expressing bla SHV-1 gene by Etest method
Escherichia coli [15] = test: Antimicrobial activity against Escherichia coli DH5[alpha] isolate GC 8133 expressing bla […] gene by Etest method in presence of clavulanic acid
Escherichia coli [16] = test: Antimicrobial activity against Escherichia coli DH5[alpha] isolate GC 7668 expressing bla SHV-48 gene by Etest method
Escherichia coli [17] = test: Antimicrobial activity against Escherichia coli DH5[alpha] by Etest method
Escherichia coli [18] = test: Antimicrobial activity against Escherichia coli DH5[alpha] isolate GC 8128 expressing bla SHV-105 gene by Etest method
Escherichia coli [19] = test: Antimicrobial activity against Escherichia coli ATCC 25922 by microdilution method in presence of clavulanic acid
Summary of the method: (§3)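 Broth microdilution MIC. Plates of serial antibiotic dilutions inoculated to 10^5 CFU/ml and incubated 18 to 22 h at 35°C in ambient air. MIC is the lowest concentration giving complete growth inhibition by unaided eye. The recombinant strains carry shotgun-cloned bla genes in pCLL2300.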

Escherichia coli [20] = test: Antimicrobial activity against Escherichia coli DH5[alpha] isolate GC 8128 expressing bla SHV-105 gene by microdilution method in presence of clavulanic acid; summary of the method: as §3
Escherichia coli [21] = test: Antimicrobial activity against Escherichia coli DH5[alpha] isolate GC 8130 expressing bla SHV-1 gene by microdilution method in presence of clavulanic acid; summary of the method: as §3
Escherichia coli [22] = test: Antimicrobial activity against Escherichia coli DH5[alpha] isolate GC 7668 expressing bla SHV-48 gene by microdilution method in presence of clavulanic acid; summary of the method: as §3
Escherichia coli [23] = test: Antimicrobial activity against Escherichia coli DH5[alpha] by microdilution method in presence of clavulanic acid; summary of the method: as §3
Escherichia coli [24] = test: Antimicrobial activity against Escherichia coli DH5[alpha] isolate GC 8133 expressing bla […] gene by microdilution method in presence of clavulanic acid; summary of the method: as §3
Escherichia coli [25] = test: Antimicrobial activity against Escherichia coli DH5[alpha] isolate GC 7668 expressing bla SHV-48 gene by microdilution method in presence of Tazobactam; summary of the method: as §3
Escherichia coli [26] = test: Antimicrobial activity against Escherichia coli DH5[alpha] isolate GC 8133 expressing bla […] gene by microdilution method in presence of Tazobactam; summary of the method: as §3
Escherichia coli [27] = test: Antimicrobial activity against Escherichia coli DH5[alpha] by microdilution method in presence of Tazobactam; summary of the method: as §3
Escherichia coli [28] = test: Antimicrobial activity against Escherichia coli DH5[alpha] isolate GC 8128 expressing bla SHV-105 gene by microdilution method in presence of Tazobactam; summary of the method: as §3
Escherichia coli [29] = test: Antimicrobial activity against Escherichia coli DH5[alpha] isolate GC 8130 expressing bla SHV-1 gene by microdilution method in presence of Tazobactam; summary of the method: as §3
Escherichia coli [30] = test: Antimicrobial activity against Escherichia coli ATCC 25922 by microdilution method in presence of Tazobactam; summary of the method: as §3

Compound | MIC (Escherichia coli [1]) [µg/mL] | MIC (Escherichia coli [2]) [µg/mL] | MIC (Escherichia coli [3]) [µg/mL] | MIC (Escherichia coli [4]) [µg/mL] | MIC (Escherichia coli [5]) [µg/mL] | MIC (Escherichia coli [6]) [µg/mL] | further results
CO/N=C(\C(=O)N[C@@H]1C(=O)N2C(C(=O)[O-])=C(C[N+]3(C)CCCC3)CS[C@H]12)c1csc(N)n1 [CEFEPIME] | 16 (≈ 33.3 µM) | 128 (≈ 266 µM) | ≤ 0.125 | ≤ 0.125 | 0.5 (≈ 1.04 µM) | – | –
C[C@H]1[C@H](NC(=O)/C(=N\OC(C)(C)C(=O)O)c2csc(N)n2)C(=O)N1S(=O)(=O)O [AZTREONAM] | > 128 | > 128 | 0.25 (≈ 0.574 µM) | ≤ 0.125 | 0.5 (≈ 1.15 µM) | 0.25 (≈ 0.574 µM) | –
CC1(C)S[C@@H]2[C@H](NC(=O)[C@H](N)c3ccccc3)C(=O)N2[C@H]1C(=O)O [AMPICILLIN] | > 128 | > 128 | 4 (≈ 11.4 µM) | 8 (≈ 22.9 µM) | > 128 | > 128 | –
CC(C)(O/N=C(\C(=O)N[C@@H]1C(=O)N2C(C(=O)[O-])=C(C[n+]3ccccc3)CS[C@H]12)c1csc(N)n1)C(=O)O [CEFTAZIDIME] | > 128 | > 128 | 0.25 (≈ 0.457 µM) | 0.25 (≈ 0.457 µM) | 1 (≈ 1.83 µM) | 0.5 (≈ 0.915 µM) | MIC (Escherichia coli [7]): 0.125 µg/mL; MIC (Escherichia coli [8]): > 32 µg/mL; MIC (Escherichia coli [9]): 0.125 µg/mL; MIC (Escherichia coli [10]): 0.125 µg/mL; MIC (Escherichia coli [11]): < 0.5 µg/mL; MIC (Escherichia coli [12]): 0.25 µg/mL; MIC (Escherichia coli [13]): 0.094 µg/mL; MIC (Escherichia coli [14]): < 0.5 µg/mL; MIC (Escherichia coli [15]): 0.5 µg/mL; MIC (Escherichia coli [16]): < 0.5 µg/mL; MIC (Escherichia coli [17]): < 0.5 µg/mL; MIC (Escherichia coli [18]): > 32 µg/mL
CO/N=C(\C(=O)N[C@@H]1C(=O)N2C(C(=O)O)=C(COC(C)=O)CS[C@H]12)c1csc(N)n1 [CEFOTAXIME] | 128 (≈ 281 µM) | 32 (≈ 70.3 µM) | ≤ 0.125 | ≤ 0.125 | ≤ 0.125 | ≤ 0.125 | MIC (Escherichia coli [7]): 0.023 µg/mL; MIC (Escherichia coli [8]): 2 µg/mL (≈ 4.39 µM); MIC (Escherichia coli [9]): 0.047 µg/mL; MIC (Escherichia coli [10]): 0.023 µg/mL; MIC (Escherichia coli [11]): < 0.25 µg/mL; MIC (Escherichia coli [12]): 0.032 µg/mL; MIC (Escherichia coli [13]): 0.023 µg/mL; MIC (Escherichia coli [14]): < 0.25 µg/mL; MIC (Escherichia coli [15]): 0.023 µg/mL; MIC (Escherichia coli [16]): < 0.25 µg/mL; MIC (Escherichia coli [17]): < 0.25 µg/mL; MIC (Escherichia coli [18]): > 16 µg/mL
C[C@@H](O)[C@H]1C(=O)N2C(C(=O)O)=C(SCCNC=N)C[C@H]12 [IMIPENEM ANHYDROUS] | – | 0.25 (≈ 0.835 µM) | ≤ 0.125 | 0.25 (≈ 0.835 µM) | 0.25 (≈ 0.835 µM) | – | –
CC1(C)S[C@@H]2[C@H](NC(=O)[C@H](N)c3ccc(O)cc3)C(=O)N2[C@H]1C(=O)O [AMOXICILLIN] | – | – | – | – | – | – | MIC (Escherichia coli [19]): 8 µg/mL; MIC (Escherichia coli [20]): 16 µg/mL; MIC (Escherichia coli [21]): 16 µg/mL; MIC (Escherichia coli [22]): 32 µg/mL; MIC (Escherichia coli [23]): 8 µg/mL; MIC (Escherichia coli [24]): 32 µg/mL
CO[C@@]1(NC(=O)Cc2cccs2)C(=O)N2C(C(=O)O)=C(COC(N)=O)CS[C@@H]21 [CEFOXITIN] | 8 (≈ 18.7 µM) | 8 (≈ 18.7 µM) | 4 (≈ 9.36 µM) | 8 (≈ 18.7 µM) | 4 (≈ 9.36 µM) | 16 (≈ 37.4 µM) | –
CCN1CCN(C(=O)N[C@@H](C(=O)N[C@@H]2C(=O)N3[C@@H]2SC(C)(C)[C@@H]3C(=O)O)c2ccccc2)C(=O)C1=O [PIPERACILLIN] | > 128 | > 128 | 2 (≈ 3.86 µM) | 0.5 (≈ 0.966 µM) | > 128 | 64 (≈ 124 µM) | MIC (Escherichia coli [25]): > 128 µg/mL; MIC (Escherichia coli [26]): 2 µg/mL; MIC (Escherichia coli [27]): 0.5 µg/mL; MIC (Escherichia coli [28]): 1 µg/mL; MIC (Escherichia coli [29]): 1 µg/mL; MIC (Escherichia coli [30]): 2 µg/mL
CO/N=C(\C(=O)N[C@@H]1C(=O)N2C(C(=O)O)=C(COC(N)=O)CS[C@H]12)c1ccco1 [CEFUROXIME] | 128 (≈ 302 µM) | 64 (≈ 151 µM) | ≤ 0.125 | ≤ 0.125 | ≤ 0.125 | 0.25 (≈ 0.589 µM) | –
